MrgX1 allo act – human MrgX1 positive allosteric modulation, primary screen; Q96LB2; MrgX1-HEK293, Fluo-4 calcium flux, FDSS; active compounds read high; B-score at 10 µM; 310,000 compounds, 0.63% hits;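 active = plate-corrected calcium response at least 3 library SD above typical, normal starting fluorescence, not activating the receptor alone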;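 note: compound read alongside a low EC10 to EC30 dose of BAM8-22 agonist; peak minus trough fluorescence over baseline measured at the second addition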
Target sequence (Q96LB2 whole entry, looked up): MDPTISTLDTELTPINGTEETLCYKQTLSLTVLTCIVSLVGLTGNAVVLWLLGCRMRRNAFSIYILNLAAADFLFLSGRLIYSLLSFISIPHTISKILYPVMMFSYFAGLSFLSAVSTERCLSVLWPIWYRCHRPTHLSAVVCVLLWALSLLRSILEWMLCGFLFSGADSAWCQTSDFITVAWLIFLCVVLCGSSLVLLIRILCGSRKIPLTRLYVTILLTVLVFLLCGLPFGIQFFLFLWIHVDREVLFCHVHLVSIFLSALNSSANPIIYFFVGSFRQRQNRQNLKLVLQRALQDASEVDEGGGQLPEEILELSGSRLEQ
MrgX1 antagonist – antagonists of human MrgX1 receptor | MRGX1-HEK293 calcium flux, Fluo-4, BAM8-22 antagonism; active compounds read low | 310,000 compounds, 1.3% hits | AID 588676 | B-score at 10 µM | Q96LB2;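 active = calcium-response B-score plate-corrected more than 3 library SD below zero, starting fluorescence within 5 deviations, no agonist response on first addition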;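 note: peak minus trough fluorescence over baseline after final BAM8-22 challenge near maximal dose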
RGS4 block – human RGS4 inhibition; P49798; HEK293 M3R/RGS4 inducible, Fluo-4 calcium flux; active compounds read high; triggered by carbachol at its EC20; B-score at 10 µM; 310,000 compounds, 0.45% hits; AID 463165;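 active = B-score, a plate-corrected calcium signal, over three deviations above library mean, with baseline fluorescence within five deviations of library mean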;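 note: RGS4 expression induced by doxycycline in cells with stable M3 receptor; B-score is computed from the integrated fluorescence ratio over baseline after carbachol; higher B-score means a larger calcium signal and so more RGS4 inhibition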
Target sequence (P49798 whole entry, looked up): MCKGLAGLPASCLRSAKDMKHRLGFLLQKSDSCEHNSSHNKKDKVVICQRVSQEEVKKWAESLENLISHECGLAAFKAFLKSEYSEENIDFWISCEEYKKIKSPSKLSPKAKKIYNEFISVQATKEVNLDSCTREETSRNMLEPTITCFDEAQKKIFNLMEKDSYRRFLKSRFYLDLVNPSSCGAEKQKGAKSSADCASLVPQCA
RGS4 act – RGS4 potentiation or activation; HEK293 M3R/inducible RGS4, carbachol calcium flux Fluo4; active compounds read low; B-score at 10 µM; 310,000 compounds, 0.92% hits;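 active = B-score of the integrated calcium signal more than 4 SD below the library mean, with starting fluorescence not abnormally high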;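 note: negative B-score means reduced calcium response which marks RGS4 activation or potentiation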
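Material: M3R-expressing HEK293 line, RGS4 induced by doxycycline | Schedule: Overnight RGS4 induction, 30 min dye load 37 °C, 20 min compound RT | Measured by: Fluo4 fluorescence kinetic imaging of calcium | Read-out: Integrated calcium ratio converted to B score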
MrgX1 ag – activates human MrgX1 receptor signaling | Q96LB2 | 310,000 compounds, 0.44% hits | MrgX1-HEK293 cells, Fluo-4 calcium fluorescence, agonist mode; active compounds read high | B-score at 10 µM;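 active = calcium response B-score plate-corrected fluorescence ratio at least 3 library SD, with starting fluorescence B-score inside 5 SD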
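Test system: Stable human MrgX1 HEK293 cell line | Schedule: Overnight plating before 1 h dye loading | Read-out basis: Baseline-normalised fluorescence change ratio, B-scored | Detection: Kinetic calcium dye fluorescence, Fluo-4 NW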
* marks the source's active call; other numbers are inactive results; i = inactive. Most compounds without a hit are left out; they make up all but 3.5% or so of the library.

SMILES	MrgX1 allo act	MrgX1 antagonist	RGS4 block	RGS4 act	MrgX1 ag
COc1ccc(NC(=O)COc2coc(CN3CCN(c4ccccc4)CC3)cc2=O)cc1	i	-5.7*	i	i	i
CCOc1ccc(N2C(=O)CC(Sc3nc(-c4cccs4)cc(C(F)(F)F)c3C#N)C2=O)cc1 (stereo not given)	i	-7.1*	i	i	i
O=C(/C=C/c1ccccc1Cl)Nc1ccc(-c2nnc3n2CCCCC3)cc1	i	i	i	-8.1*	i
CCCOC(=O)c1c(NC(=O)/C=C/c2cnn(C)c2C)sc(C(=O)OCC)c1C	i	-4.6*	i	i	i
COc1ccc(C(=O)Nc2cc(OC)c(Cl)cc2Cl)cc1	i	i	i	i	i
COc1ccccc1/C=C(/C(=O)OCC(=O)NCc1ccccc1)c1ccccc1	i	-5.5*	i	i	i
O=C(N/N=C/c1ccc(OC(F)F)cc1)c1ccc(Br)cc1	i	-5.3*	i	i	i
Cc1ccc(OCC(O)Cn2c3ccccc3c3ccccc32)cc1 (stereo not given)	i	i	i	i	i
Nc1nonc1-c1nc2ccccc2n1CC(=O)NC1CCCC1	i	i	i	i	i
O=c1c2cc(Br)ccc2nc(-c2ccc([N+](=O)[O-])cc2)n1O	i	i	i	i	133*
COc1ccc(-n2c(C)cc(C)c(C(C)=O)c2=S)cc1	i	i	i	i	i
CSc1ccc(Cl)c(C(=O)NCCOc2cc(C)ccc2C(C)C)c1	i	i	i	-7.2*	i
CC(C)Oc1ccc(CSC(=N)N)cc1	i	i	i	i	i
CC1=C(C)CS(=O)N(S(=O)(=O)c2ccccc2)C1 (stereo not given)	i	i	i	i	i
CC(C)CN(C(=O)CN1CCN(c2ccc([N+](=O)[O-])cc2)CC1)c1c(N)n(CC(C)C)c(=O)[nH]c1=O	i	i	i	i	i
COc1ccc(CN(C)CC(=O)Nc2ccccc2-c2ccccc2)c(OC)c1	i	i	i	i	i
COc1ccc(CCC(=O)OCC(=O)c2cccc(OC)c2)cc1	i	i	i	i	i
COc1ccc(NC(=O)CN(C)C(=O)c2ccc(-c3cccc(C(F)(F)F)c3)o2)cc1	i	i	i	i	i
Cc1ccc(-c2nnc(N3CCN(C(=O)COc4cccc(C)c4)CC3)c3ccccc23)cc1	i	i	i	-7.3*	i
COc1cccc(C(C)N(C)Cc2nc(-c3ccoc3)oc2C)c1 (stereo not given)	i	i	i	i	i
COc1cccc(-c2nc(N3CCC(C)CC3)c3ccccc3n2)c1O	i	i	i	-7.1*	i
Cc1ccc(NC(=O)/C(C#N)=C(\N)C(Cl)(Cl)Cl)nc1	i	i	i	i	28*
C[C@@H](CN1C(=O)C(=O)NC[C@@H]1Cc1ccc(O)cc1)NC(=O)Cc1ccccc1	i	i	i	i	i
Cc1sc(N)nc1-c1ccc(Oc2ccccc2)cc1	i	i	i	i	i
COc1ccc(-c2nc3ccccn3c2NC2CCCCC2)cc1SC1CCCCC1	i	i	i	-7.9*	i
SMILES	MrgX1 allo act	MrgX1 antagonist	RGS4 block	RGS4 act	MrgX1 ag
COc1ccc(N(Cc2cc(=O)[nH]c3ccccc23)C(=O)C(C)C)cc1	i	i	i	i	i
CCCCOC(=O)N/N=C/C=C/c1ccccc1	i	i	i	i	i
CC(C)(C)c1[nH]nc2c1C(c1cccnc1)C(C#N)=C(N)O2 (stereo not given)	i	i	i	i	i
COc1cc(C(=O)OCC(=O)NC(N)=O)cc(CN2C(=O)c3ccccc3C2=O)c1OC	i	i	i	i	i
O=C(Nc1ccccc1N1CCOCC1)c1ccccc1NS(=O)(=O)c1ccc(F)c(F)c1	i	i	i	i	i
CSc1ccc(CN(C)Cc2cc(=O)oc3c(C)c(C)ccc23)cc1	i	i	i	-7.2*	i
CCOc1cc(CNCCSc2nnnn2C)cc(Br)c1OCc1ccccc1F	i	-4.7*	i	i	i
COc1ccc(CCNC(=O)C2CCCN(S(C)(=O)=O)C2)cc1 (stereo not given)	i	i	i	i	i
CN1C(=O)CC(N2CCC(C(N)=O)CC2)C1=O (stereo not given)	i	i	i	i	i
COc1cc(/C=C2/C(=O)NN(c3ccc(Cl)cc3)C2=O)cc(Br)c1O	i	i	i	i	33*
COc1ccc(Cl)cc1N1C(=O)c2cccnc2C1=O	i	i	i	i	i
CC1CCCCC1NC(=O)CCn1ccc2cc(S(=O)(=O)N3CCCC3)ccc21 (stereo not given)	i	i	i	i	i
O=[N+]([O-])c1ccc(-c2ccc(/C=N/Nc3nc(N4CCCC4)nc(N4CCCC4)n3)o2)cc1	i	i	i	i	34*
Cc1cc(C)c2nc(N3CCC(C(=O)NCCCN4CCCCC4)CC3)sc2c1	i	i	i	-7.9*	i
CSCC[C@H](NC(=O)Cc1c(C)c2cc3c4c(oc3cc2oc1=O)CCCC4)C(=O)O	i	i	i	i	i
C/C(=N\NC(=O)c1cc(-c2cccc(OC(C)C)c2)nc2ccccc12)c1cccnc1	i	i	i	-9*	i
COC(=O)c1ccccc1C(=O)N1CCCC(CCC(=O)NCc2ccc(F)c(F)c2)C1 (stereo not given)	i	i	i	i	i
NNC(=O)c1oc2nc(-c3cccs3)cc(-c3ccco3)c2c1N	i	i	i	-9.7*	i
Cc1ccc(NS(=O)(=O)c2ccc(C(=O)NCC(c3ccco3)N(C)C)cc2)cc1 (stereo not given)	i	-4.9*	i	i	i
COc1cc(N/C(N)=N/c2nc(C)cc(C)n2)cc(OC)c1	i	i	i	i	i
Cc1ccccc1NC(=O)/C(=C/c1ccccc1)c1ccccc1	8.1*	i	i	i	i
CSCc1ccc(C(=O)Nc2ccc(C(N)=O)cc2)cc1	i	i	i	i	i
CC(C)CC(=O)C1=C(O)C(=O)N(Cc2ccccc2)C1c1ccccc1 (stereo not given)	12*	i	i	i	i
N=c1c2c(-c3ccccc3)c(-c3ccccc3)n(Cc3ccco3)c2ncn1Cc1ccco1	i	-8.1*	i	-7*	i
O=C(Nc1ccc(OCC(F)(F)C(F)F)c(C(F)(F)F)c1)c1ccc(Cl)cc1	i	i	i	-7.8*	i
